From ChEMBL document CHEMBL3616442, “Unconventional Knoevenagel-type indoles: Synthesis and cell-based studies for the identification of pro-apoptotic agents” (Eur J Med Chem, 2015)

Columns and labels:
[1] = Growth inhibition of human SF539 cells after 48 hrs by sulforhodamine B assay; format: functional; conditions: SF-539, 48 h
[2] = tested on: OVCAR-3; assay: Growth inhibition of human OVCAR3 cells after 48 hrs by sulforhodamine B assay; format: functional; conditions: OVCAR-3, 48 h
How it was run: (§1)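 NCI 60-cell-line screen. Compounds tested at five 10-fold dilutions from 10^-4 to 10^-8 M. Cells exposed for the last 48 h of a 72 h incubation, growth estimated by sulforhodamine B protein assay. GI50 is the concentration giving 50% growth inhibition. Values beyond the tested range are expressed as greater or lesser than the extreme concentration.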

[3] = Growth inhibition of human EKVX cells after 48 hrs by sulforhodamine B assay; format: functional; how it was run: as §1
[4] = tested on: SK-MEL-5; assay: Growth inhibition of human SK-MEL-5 cells after 48 hrs by sulforhodamine B assay; format: functional; conditions: SK-MEL-5, 48 h
[5] = tested on: SR; assay: Growth inhibition of human SR cells after 48 hrs by sulforhodamine B assay; format: functional
[6] = tested on: DU-145; assay: Growth inhibition of human DU145 cells after 48 hrs by sulforhodamine B assay; format: functional; conditions: DU-145, 48 h; how it was run: as §1
[7] = tested on: MT4; assay: Antiproliferative activity against human MT4 cells after 96 hrs by MTT assay; format: functional, cell-based; conditions: MT4, 96 h
How it was run: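 Exponentially growing MT-4 cells (CD4+ human T-cells carrying integrated HTLV-1 genome), seeded at 1×10^5 cells/mL in RPMI-1640 with 10% FCS and antibiotics. Serial dilutions of compound (DMSO stock 100 mM, diluted in medium), 37 °C, 5% CO₂, 96 h. Viability read by MTT. 50% inhibition versus untreated controls by linear regression. Mean ± SD of three independent determinations.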

[8] = Growth inhibition of human RPMI8226 cells after 48 hrs by sulforhodamine B assay; format: functional; conditions: RPMI-8226, 48 h
[9] = tested on: MDA-MB-468; assay: Growth inhibition of human MDA-MB-468 cells after 48 hrs by sulforhodamine B assay; format: functional; conditions: MDA-MB-468, 48 h; how it was run: as §1
[10] = tested on: UACC-257; assay: Growth inhibition of human UACC257 cells after 48 hrs by sulforhodamine B assay; format: functional; conditions: UACC-257, 48 h
[11] = tested on: A549; assay: Growth inhibition of human A549 cells after 48 hrs by sulforhodamine B assay; format: functional; conditions: A549, 48 h; how it was run: as §1
[12] = tested on: MCF7; assay: Growth inhibition of human MCF7 cells after 48 hrs by sulforhodamine B assay; format: functional; conditions: MCF7, 48 h; how it was run: as §1
[13] = tested on: SK-MEL-2; assay: Growth inhibition of human SK-MEL-2 cells after 48 hrs by sulforhodamine B assay; format: functional; conditions: SK-MEL-2, 48 h
[14] = Growth inhibition of human LOXIMVI cells after 48 hrs by sulforhodamine B assay; format: functional; conditions: LOX IMVI; how it was run: as §1
[15] = tested on: PC-3; assay: Growth inhibition of human PC3 cells after 48 hrs by sulforhodamine B assay; format: functional; conditions: PC-3, 48 h
[16] = tested on: UO-31; assay: Growth inhibition of human UO31 cells after 48 hrs by sulforhodamine B assay; format: functional; conditions: UO-31, 48 h
[17] = tested on: SN12C; assay: Growth inhibition of human SN12C cells after 48 hrs by sulforhodamine B assay; format: functional
[18] = tested on: CAKI-1; assay: Growth inhibition of human CAKI-1 cells after 48 hrs by sulforhodamine B assay; format: functional; conditions: CAKI-1, 48 h; how it was run: as §1
[19] = tested on: OVCAR-4; assay: Growth inhibition of human OVCAR4 cells after 48 hrs by sulforhodamine B assay; format: functional; conditions: OVCAR-4, 48 h; how it was run: as §1
[20] = tested on: HL-60(TB); assay: Growth inhibition of human HL-60(TB) cells after 48 hrs by sulforhodamine B assay; format: functional; conditions: HL-60, 48 h
How it was run: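 NCI 60-cell-line screen, HL-60(TB) included. Compound given at five 10-fold dilutions from 10^-4 to 10^-8 M. Cells exposed for the last 48 h of a 72 h incubation. Growth or viability estimated by sulforhodamine B protein assay. GI50 is the concentration giving 50% growth inhibition. Values outside the tested range are reported as greater or less than the highest or lowest concentration.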

[21] = tested on: HCT-15; assay: Growth inhibition of human HCT15 cells after 48 hrs by sulforhodamine B assay; format: functional; conditions: HCT-15, 48 h; how it was run: as §1
[22] = tested on: M14; assay: Growth inhibition of human M14 cells after 48 hrs by sulforhodamine B assay; format: functional; conditions: M14, 48 h; how it was run: as §1
[23] = tested on: K562; assay: Growth inhibition of human K562 cells after 48 hrs by sulforhodamine B assay; format: functional; conditions: K562, 48 h; how it was run: as §1
[24] = tested on: NCI-H226; assay: Growth inhibition of human NCI-H226 cells after 48 hrs by sulforhodamine B assay; format: functional; conditions: NCI-H226, 48 h; how it was run: as §1
[25] = tested on: KM12; assay: Growth inhibition of human KM12 cells after 48 hrs by sulforhodamine B assay; format: functional; conditions: KM12, 48 h; how it was run: as §1
[26] = tested on: HCT-116; assay: Growth inhibition of human HCT116 cells after 48 hrs by sulforhodamine B assay; format: functional; conditions: HCT-116, 48 h; how it was run: as §1
[27] = tested on: U-251; assay: Growth inhibition of human U251 cells after 48 hrs by sulforhodamine B assay; format: functional; conditions: U-251, 48 h
[28] = Growth inhibition of human HOP92 cells after 48 hrs by sulforhodamine B assay; format: functional; conditions: HOP-92, 48 h; how it was run: as §1
[29] = Growth inhibition of human MOLT4 cells after 48 hrs by sulforhodamine B assay; format: functional; conditions: MOLT-4, 48 h; how it was run: as §1
[30] = Growth inhibition of human SF295 cells after 48 hrs by sulforhodamine B assay; format: functional; conditions: SF-295, 48 h
[31] = tested on: OVCAR-5; assay: Growth inhibition of human OVCAR5 cells after 48 hrs by sulforhodamine B assay; format: functional; conditions: OVCAR-5, 48 h
[32] = Growth inhibition of human NCI-ADR-RES cells after 48 hrs by sulforhodamine B assay; format: functional; how it was run: as §1
[33] = tested on: HOP-62; assay: Growth inhibition of human HOP62 cells after 48 hrs by sulforhodamine B assay; format: functional; conditions: HOP-62, 48 h; how it was run: as §1
[34] = tested on: SNB-19; assay: Growth inhibition of human SNB19 cells after 48 hrs by sulforhodamine B assay; format: functional; conditions: SNB-19, 48 h
[35] = tested on: 786-0; assay: Growth inhibition of human 786-0 cells after 48 hrs by sulforhodamine B assay; format: functional; conditions: 786-0, 48 h; how it was run: as §1
[36] = tested on: UACC-62; assay: Growth inhibition of human UACC62 cells after 48 hrs by sulforhodamine B assay; format: functional; conditions: UACC-62, 48 h
[37] = tested on: SK-OV-3; assay: Growth inhibition of human SKOV3 cells after 48 hrs by sulforhodamine B assay; format: functional; conditions: SK-OV-3, 48 h
[38] = tested on: CCRF-CEM; assay: Growth inhibition of human CCRF-CEM cells after 48 hrs by sulforhodamine B assay; format: functional; how it was run: as §1
[39] = Growth inhibition of human RXF393 cells after 48 hrs by sulforhodamine B assay; format: functional; conditions: RXF 393, 48 h
[40] = tested on: Malme-3M; assay: Growth inhibition of human MALME-3M cells after 48 hrs by sulforhodamine B assay; format: functional; how it was run: as §1
[41] = tested on: T47D; assay: Growth inhibition of human T47D cells after 48 hrs by sulforhodamine B assay; format: functional
[42] = tested on: TK-10; assay: Growth inhibition of human TK10 cells after 48 hrs by sulforhodamine B assay; format: functional; conditions: TK-10, 48 h
[43] = tested on: ACHN; assay: Growth inhibition of human ACHN cells after 48 hrs by sulforhodamine B assay; format: functional; how it was run: as §1
[44] = Growth inhibition of human BT549 cells after 48 hrs by sulforhodamine B assay; format: functional; conditions: BT-549, 48 h; how it was run: as §1

COc1ccc(-c2[nH]c3ccccc3c2/C=C(\C#N)S(=O)(=O)c2ccccc2)cc1
GI50 [1]: 0.299 µM | GI50 [2]: 0.244 µM | GI50 [3]: 1.3 µM | GI50 [4]: 0.344 µM | GI50 [5]: 0.35 µM | GI50 [6]: 0.45 µM | EC50 [7]: 0.2 µM | GI50 [8]: 2.1 µM | GI50 [9]: < 0.01 µM | GI50 [10]: 10.7 µM | GI50 [11]: 0.803 µM | GI50 [12]: 0.398 µM | GI50 [13]: 18.1 µM | GI50 [14]: 1.3 µM | GI50 [15]: 0.557 µM | GI50 [16]: 4.7 µM | GI50 [17]: 1.5 µM | GI50 [18]: 0.997 µM | GI50 [19]: 0.578 µM | GI50 [20]: 0.294 µM | GI50 [21]: 0.554 µM | GI50 [22]: 0.383 µM | GI50 [23]: 0.535 µM | GI50 [24]: 2.8 µM | GI50 [25]: 0.374 µM | GI50 [26]: 0.399 µM | GI50 [27]: 0.473 µM | GI50 [28]: 2.3 µM | GI50 [29]: 0.871 µM | GI50 [30]: 0.5 µM | GI50 [31]: 1.9 µM | GI50 [32]: 0.428 µM | GI50 [33]: 1 µM | GI50 [34]: 0.863 µM | GI50 [35]: 1.2 µM | GI50 [36]: 0.597 µM | GI50 [37]: 0.528 µM | GI50 [38]: 1.3 µM | GI50 [39]: 1 µM | GI50 [40]: 1.2 µM | GI50 [41]: 0.533 µM | GI50 [42]: 4.8 µM | GI50 [43]: 1.9 µM | GI50 [44]: 1.6 µM

COc1ccc2[nH]c(-c3ccccc3)c(C=C(C#N)C#N)c2c1
GI50 [1]: 2.9 µM | GI50 [2]: 3.1 µM | GI50 [3]: 4.1 µM | GI50 [4]: 2.9 µM | GI50 [5]: 0.865 µM | GI50 [6]: 6.5 µM | EC50 [7]: 1 µM | GI50 [8]: 2.6 µM | GI50 [9]: 2.1 µM | GI50 [10]: 30 µM | GI50 [11]: 7 µM | GI50 [12]: 2.2 µM | GI50 [13]: 5.9 µM | GI50 [14]: 4.9 µM | GI50 [15]: 5.4 µM | GI50 [16]: 6.4 µM | GI50 [17]: 4.7 µM | GI50 [18]: 4.1 µM | GI50 [19]: 5.4 µM | GI50 [20]: 2.5 µM | GI50 [21]: 3.2 µM | GI50 [22]: 2.3 µM | GI50 [23]: 2.1 µM | GI50 [24]: 3.5 µM | GI50 [25]: 3.5 µM | GI50 [26]: 4.4 µM | GI50 [27]: 3.5 µM | GI50 [28]: 2.4 µM | GI50 [29]: 3.7 µM | GI50 [30]: 4.2 µM | GI50 [31]: 44.2 µM | GI50 [32]: 2.8 µM | GI50 [33]: 5.3 µM | GI50 [34]: 6 µM | GI50 [35]: 6.6 µM | GI50 [36]: 2.5 µM | GI50 [37]: 4.8 µM | GI50 [38]: 3.4 µM | GI50 [39]: 9.8 µM | GI50 [40]: 4.4 µM | GI50 [41]: 2.3 µM | GI50 [42]: 5.1 µM | GI50 [43]: 7.4 µM | GI50 [44]: 2.2 µM
